Experimental data reported in paper PMC5992689 (Molecular Therapy. Nucleic Acids, 2018).

What was measured:
[1] = tested on: CD206 (M2)-positive primary microglia; experiment: CD206 immunocytochemistry of peptide-labeled microglia; assay type: cell-based, C57BL/6 mice; settings: FITC-labeled peptide 1 μg/mL, 24 hr; n = 6 wells
In short: (§1)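 Primary C57BL/6 microglia were isolated from 14-day mixed glial culture and incubated 24 hr with FITC-peptide at 1 μg/mL. They were then fixed in 4% PFA and immunostained for CD86 (M1) or CD206 (M2) with Alexa Fluor 555 secondaries. Marker-positive cells were counted by confocal microscopy as a percentage of FITC-positive microglia across six independent wells, with >1,000 cells in total and triplicate experiments.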

[2] = tested on: primary cultured microglia; experiment: Binding of FITC-labeled peptides to cultured microglia; assay type: cell-based, C57BL/6 mice; settings: FITC-labeled peptide 1 μg/mL, 24 hr; for FITC labeling of primary cultured microglia (in words): Iba1 immunostaining; for percentage of FITC-positive microglia in all Iba1-positive cells: n = 6 wells
In short: (§2)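 Cells were exposed to FITC-labelled peptide at 1 μg/mL in culture medium for 24 hr, fixed in 4% PFA and immunostained for MAP2 (NSC-34, maintained in DMEM/F12 with 10% FCS), GFAP (primary astrocytes) or Iba1 (primary microglia). Primary cultures came from C57BL/6 pups 1–2 days postpartum. FITC-positive marker cells were counted by confocal microscopy in six independent wells and averaged as a percentage; experiments were run in triplicate.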

[3] = tested on: CD86 (M1)-positive primary microglia; experiment: CD86 immunocytochemistry of peptide-labeled microglia; assay type: cell-based, C57BL/6 mice; settings: FITC-labeled peptide 1 μg/mL, 24 hr; n = 6 wells
In short: as §1

[4] = tested on: primary cultured astrocytes; experiment: Binding of FITC-labeled peptides to cultured astrocytes; assay type: cell-based, C57BL/6 mice; settings: FITC-labeled peptide 1 μg/mL, 24 hr, GFAP immunostaining
In short: as §2

NSC-34 cells (neuron) = experiment: Binding of FITC-labeled peptides to neuronal cells; assay type: cell-based; settings: FITC-labeled peptide 1 μg/mL, 24 hr, MAP2 immunostaining
In short: as §2

[5] = tested on: spinal cord astrocytes (GFAP) and microglia (Iba1); assay type: in vivo, C57BL/6 mice; settings: 3 μg FITC-labeled peptide, intrathecal, 3 hr; MG1 compared with MG2
KT-5 cells (astrocytes) = experiment: Phage display panning; assay type: binding; settings: 48 of the 58 phage plaques, astrocytes (KT-5)
In short: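 A CX7C M13 library in Tris-buffered saline (pH 7.5) was given via tail vein to C57BL/6 mice. After 5 min, blood was removed transcardially, and spinal cords were homogenised in DMEM with protease inhibitor. Phage were titrated as plaques in E. coli ER2738, amplified and re-injected for three rounds. Three 5-min in vitro panning cycles on KT-5 cells followed, and pIII inserts of 50–58 phages were sequenced.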

| Substance | percentage of CD206-positive cells in the microglia labeled with the peptide [1] [%] | FITC labeling of primary cultured microglia (in words) [2] | percentage of FITC-positive microglia in all Iba1-positive cells [2] | percentage of CD86-positive cells in the microglia labeled with the peptide [3] [%] | FITC labeling of primary cultured astrocytes (in words) [4] | FITC labeling of NSC-34 cells (in words) (NSC-34 cells (neuron)) | accumulation of peptide in the spinal cord tissues [5] | frequency of phage plaques (KT-5 cells (astrocytes)) [%] |
| --- | --- | --- | --- | --- | --- | --- | --- | --- |
| C-HHSSSAR-C [MG1] | 26 | mainly present in Iba1-positive microglia | approximately 60% | 40 | not observed | not observed | greater accumulation of MG1 peptides than of MG2 peptides |  |
| C-LNSSQPS-C [AS1] |  | not with MAP2 staining in neurons or Iba1 staining in microglia |  |  | only observed in astrocytes | not with MAP2 staining in neurons or Iba1 staining in microglia |  | 83 |
| C-NTGSPYE-C [MG2] | 47 | observed only in the primary cultured microglia | approximately 40% | 27 | not in the NSC-34 cells or astrocytes | not in the NSC-34 cells or astrocytes |  |  |
